Screening data as filed in PubChem BioAssay.
EBNA-1 inhibitor – blocks EBNA-1 binding to DNA; actives 0.34% (n = 300,000); EBNA-1 DNA binding, fluorescence polarization; inhibition, % at 14.8 µM; in the data active = inhibition above about 28%
ALR inh – inhibitors of human sulfhydryl oxidase ALR. P55789. purified ALR, DTT oxidation, H2O2 HRP-luminol luminescence. inhibition, % (concentration not given with the values). actives 3.8% (n = 290,000). AID 485317;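 active = mean replicate inhibition above about 79%, with every replicate also reaching it, limit read from the data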
Target sequence (P55789 whole entry, looked up): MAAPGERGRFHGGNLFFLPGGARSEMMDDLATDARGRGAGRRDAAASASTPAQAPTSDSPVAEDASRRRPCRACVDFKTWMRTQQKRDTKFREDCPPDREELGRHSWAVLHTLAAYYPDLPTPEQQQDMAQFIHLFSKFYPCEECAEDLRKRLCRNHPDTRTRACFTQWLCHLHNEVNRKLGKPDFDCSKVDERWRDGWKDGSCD
HCV core dimer – blocks dimerization of HCV core protein. inhibition, % at 5 µM. actives 0.33% (n = 300,000). TR-FRET GST/Flag-core106 dimerization, 1536-well. AID 1899;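 active = inhibition above the mean of all tested compounds plus 3 SD, set per screening campaign, cut at about 45% in these data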
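System – GST-tagged and Flag-tagged HCV core protein residues 1-106 · Repeats – one well for each compound · Technique – TR-FRET 671 and 617 nm emission · Doses – one concentration, 5 µM, in 0.5% DMSO · Times – 4 h, 22.5 °C incubation · Also added – Eu donor and XL665 acceptor anti-tag antibodies · Measure – percent inhibition of core106 dimerization signal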
M18AAP inhibitor – PfM18AAP enzyme inhibition | actives 1.2% (n = 290,000) | AID 1822 | recombinant PfM18AAP, H-Glu-NHMec fluorogenic cleavage | inhibition, % at 7.35 µM;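 active = inhibition above the campaign mean inhibition over all tested compounds plus 3 SD, cut at about 28% in these data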;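 note: 0% = plate median of test compound wells and 100% = 2 mM ZnCl2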
NS3 helicase inh – inhibitors of Hepatitis C virus NS3 helicase; inhibition, % at 10.9 µM; NS3 helicase DNA unwinding, Cy5 molecular beacon fluorescence; AID 1800; actives 0.56% (n = 290,000);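 active = inhibition above the mean of all tested compounds plus 3 SD, set per campaign, cut at about 35% in these data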;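 note: 0% = DMSO wells and 100% = thioflavine S control wells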
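System: HCV NS3 helicase fragment; control set: DMSO and thioflavine S; technique: Cy5 fluorescence at 0 and 60 min, beacon hairpin quenching; reagent: beacon DNA duplex substrate plus ATP; replicates: singlicate; schedule: 1 h reaction at 25 °C, ATP-initiated; medium: MOPS buffer pH 6.5 with MgCl2, DTT, Tween20, BSA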
ZTA DNA inh – counter-screen for EBNA-1 inhibitors: inhibitors of Epstein-Barr virus ZTA. P03206. ZTA-DNA binding, fluorescence polarization. inhibition, % at 11 µM. actives 0.15% (n = 320,000). AID 2234; in the data active = inhibition above about 33%
Target sequence (P03206 whole entry, looked up): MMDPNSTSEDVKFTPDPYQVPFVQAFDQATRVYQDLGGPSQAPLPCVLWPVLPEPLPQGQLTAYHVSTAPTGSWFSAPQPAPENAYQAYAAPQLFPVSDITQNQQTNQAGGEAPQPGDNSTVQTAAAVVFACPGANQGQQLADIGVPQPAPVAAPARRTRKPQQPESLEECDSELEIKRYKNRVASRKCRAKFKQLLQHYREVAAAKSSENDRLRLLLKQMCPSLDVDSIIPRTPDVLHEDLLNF
Active calls of the source: *; / = not tested or not shown. A selection: hits, their analogues and other compounds. The true share with any hit is near 5.2%.

SMILES	EBNA-1 inhibitor	ALR inh	HCV core dimer	M18AAP inhibitor	NS3 helicase inh	ZTA DNA inh
O=C1c2ccccc2NC(c2cccc(O)c2)N1NS(=O)(=O)c1ccccc1 (stereo not given)	12	7	6	0	-3	10
CC(C)(C)C(=O)N1CCc2cc(-c3csc(N)n3)ccc21	3	99*	-2	4	3	-10
COc1ccccc1/C=C/C=N/NC(=O)c1ccccn1	-5	-9	-5	5	1	4
COc1ccc(CNC(=O)CCN2C(=O)[C@@H]3Cc4ccccc4CN3C2=O)cc1	0	2	-3	-7	-3	-25
CC(=O)c1c(C)[nH]c(C(=O)CN2C(=O)NC(C)(CCC(C)C)C2=O)c1C (stereo not given)	-7	/	-3	-2	0	-7
O=C(Nc1cccc(S(=O)(=O)NC2=NCCC2)c1)c1cc(-c2ccco2)nc2ccccc12	-1	-3	76*	3	45*	-14
CCC(Sc1ncnc2c1nnn2-c1ccc(F)cc1)C(=O)OC (stereo not given)	-2	96*	3	-3	3	7
COc1cc(/C=N/Nc2ccc(C(F)(F)F)cn2)ccc1O	-12	99*	-2	-6	-15	5
O=C(Nc1ccc(F)cc1)Nc1ccc([N+](=O)[O-])cn1	9	0	-2	-9	19	3
Cc1cc(NC(=O)CSCC(=O)N2CCN(c3ccccc3)CC2)no1	/	99*	/	/	/	/
COc1ccc(NCc2ccc(OC)c(Cn3ccnc3)c2)c(OC)c1	9	99*	0	13	-20	-1
Cc1c(NC(=O)c2cccnc2Cl)c(=O)n(-c2ccccc2)n1C	-5	-6	3	-8	5	-4
CCOC(=O)c1c(CSc2ccccc2)n(C)c2ccc(O)cc12	7	-6	3	3	-1	23
O=C(c1ccc(Cl)s1)N1CCN(c2ccccc2)CC1	-1	97*	5	-5	3	3
CC(=O)N/C(=N\c1nc(C)cc(C)n1)Nc1ccc(Cl)cc1Cl	6	-3	-10	-6	15	-27
Cc1nc(SCc2ccccc2)c([N+](=O)[O-])[nH]1	-5	/	-6	5	2	-6
O=C(Cc1ccccc1)N1CCN=C1SCc1ccc([N+](=O)[O-])cc1	4	/	2	20	-3	7
CCCC(C(=O)O)n1c(O)c(C=C2N=c3ccccc3=N2)sc1=S (stereo not given)	8	89*	-9	30*	30	2
COc1ccc(NC(=O)c2ccccc2NC(=O)c2ccco2)c(OC)c1	2	0	-5	-3	-3	10
COc1ccccc1NC(=O)CSc1nc2nc(C)cc(C)c2c(=O)[nH]1	-1	91*	-5	-12	2	-18
Cc1cc(C)c(NC(=O)CSc2nc(=O)n(CCN3CCOCC3)c3c2CCCC3)c(C)c1	2	12	-1	/	/	2
O=C(NN=Cc1ccc(F)c(F)c1)c1ccc(NS(=O)(=O)c2cccs2)cc1	/	-2	/	/	/	/
CCOC(=O)c1c(C)[nH]c(C2=NNC(=NC3CC3)SC2)c1C	-8	98*	-6	44*	-8	-3
Cc1cc(C)c(S(=O)(=O)Cc2ccccc2)c(Cl)n1	1	-8	-1	3	1	-6
O=C(N/N=C\c1cc(Br)cs1)c1ccncc1	-6	14	-3	-2	-7	6
SMILES	EBNA-1 inhibitor	ALR inh	HCV core dimer	M18AAP inhibitor	NS3 helicase inh	ZTA DNA inh
Cc1csc2c(N3CCN(C(=O)Nc4ccc(OC(F)(F)F)cc4)CC3)ncnc12	-3	-5	11	0	-3	12
CCc1ccc(-c2nn(Cc3ccccc3)cc2/C=C/C(=O)O)cc1	3	80*	4	2	9	5
Cc1nccc(-c2sc(-c3cccs3)nc2C)n1	-1	85*	4	3	-12	-4
CC[n+]1c(/C=C/N(C)c2ccccc2)n(-c2ccccc2)c2ccc(-c3nc4ccccc4s3)cc21	15	-78	-8	1	-32	42*
CC1CCN(CCNC(=O)C2CCCN(S(=O)(=O)c3cccc4nsnc34)C2)CC1 (stereo not given)	4	-4	4	-1	-10	12
COc1ccc2c(c1OC)C(=O)OC2CC(=O)c1ccc(O)cc1 (stereo not given)	-15	22	-4	3	3	-21
CC(C)OC(=O)c1ccc(NC(=O)CSc2nc3ncccc3[nH]2)cc1	11	98*	11	4	2	-7
COc1cc(OC)cc(C(=O)Nc2nc(CC(=O)NC(C)c3ccccc3)cs2)c1 (stereo not given)	6	/	4	/	/	19
O=C(Cn1c(=O)n(Cc2ccco2)c(=O)c2c3c(sc21)CCCCC3)Nc1ccccc1	-8	11	56*	-6	14	10
Cc1cc(C)cc(NC(=O)CSc2nnc(CNC(=O)c3ccco3)n2C)c1	/	-3	/	/	/	-2
CCC1CCc2sc(C(=O)NCC(c3ccc(OC)cc3)N3CCCC3)cc2C1 (stereo not given)	5	-1	-1	/	/	-3
Cn1c(CNc2ccc(Br)cc2)nc2ccccc21	-3	96*	-1	2	-7	-8
Cc1cc(-c2n[nH]c(=S)n2/N=C/c2cccc([N+](=O)[O-])c2)n[nH]1	7	97*	-14	10	-7	-10
O=C(NCCN1CCN(c2ccccc2F)CC1)C1CCCN(S(=O)(=O)c2cnc[nH]2)C1 (stereo not given)	4	88*	-1	-12	-5	1
CCCn1c(SCC(=O)Nc2cc(Cl)ccc2OC)nc(O)cc1=O	/	98*	/	/	/	0
Cc1ccc2c(c1)c1c(n2C)-c2[nH]ncc2CC1	-14	94*	-23	10	-12	6
COc1cc(C(=O)NCc2nnc(SCC(=O)Nc3nc4ccccc4s3)o2)cc(OC)c1OC	2	-1	0	31*	31	-4
O=C(O)CCc1ccc(-c2ccc(F)cc2)n1NC(=O)c1ccco1	-8	12	-11	1	6	-23
CC1CCCC(C)N1c1nnc(N)s1 (stereo not given)	5	95*	0	-5	11	-6
